This is an account of results in ChEMBL document CHEMBL1124291, “New actinomycin D analogues as superior chemotherapeutic agents against primary and advanced colon tumors and colon xenografts in nude mice” (J Med Chem, 1988).

Structures are written as SMILES.

For series [1], the species on record is Rattus norvegicus. Nature of the series: The formation of adrenochrome from epinephrine in the absence of SOD(super oxide dismutase). In kind it is functional. The essentials:
(§1)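 Drug-stimulated superoxide generation with rat liver microsomal enzymes and NADPH as cofactor. NADPH oxidation was read at 340 nm. Adrenochrome formed from epinephrine was read at 480 nm, with or without superoxide dismutase. % stimulation = [(drug-stimulated rate − basal rate)/basal rate] × 100. Values are mean ± standard error of triplicate analyses.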

Series [2] has as its system MC-38. Briefly: Number of toxic deaths/number of mice in a group of non tumored mice treated in parallel with the tumor-bearing mice and observed for 100 days at a dose 0.15 mg/kg; value given as 1/9. In kind it is toxicity, organism-based. More on the design: dose 0.15 mg/kg. As to conditions: mouse, in vivo, 2400 h. Put shortly:
(§2)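 Non-tumored CDF1 mice were treated in parallel with colon 38 tumor-bearing mice: iv injections on days 1, 5 and 9, groups of nine. Deaths were counted over 100 days of observation and reported as toxic deaths / mice in group.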

The test system of series [3] is MC-38. Briefly: Mean survival time of treated / untreated group x100. (number of over 100-day survivors/number of total mice in the group) at a dose 0.60 mg/kg. In kind it is functional, Mus musculus. To be noted: dose 0.6 mg/kg. The essentials: (§3)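 CDF1 mice were implanted sc on day 0 with colon 38 adenocarcinoma fragments (70 mg) and given iv drug on days 1, 5 and 9. %T/C = median survival of treated / untreated × 100. Number of mice surviving over 100 days / group total is given in parentheses.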

Series [4] deals with MC-38. Nature of the series: Activity against advanced carcinoma C38 tumor in CDF1 Mice at dose 0.15 mg/kg measured as % inhibition of tumor. In kind it is functional. To be noted: Mus musculus.
For series [5], the system named is MC-38. Nature of the series: Activity against advanced carcinoma C38 tumor in CDF1 Mice at dose 0.60 mg/kg measured as % inhibition of tumor. In kind it is functional. To be noted: Mus musculus.
Series [6] relates to HT-29. Briefly: 50% inhibition of incorporationf precursor [3H]thymidine into DNA HT-29 cell lines. In kind it is functional, cell-based. To be noted: Homo sapiens, HT-29, 2 h. Put shortly: (§4)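 HT-29 colon carcinoma monolayers, 10^4 cells per well, five wells per concentration. Drug exposure lasted 2 h, with [³H]thymidine and [2-¹⁴C]uridine (0.5 μCi each) added for the last hour. Cells were washed, trypsinized, counted and precipitated onto glass-fiber filters with 10% TCA. Acid-precipitable radioactivity was measured. IC50 is the concentration inhibiting 50% of incorporation; data are averages of replicate experiments.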

In series [7] the test system is MC-38. Briefly: Activity against advanced carcinoma C38 tumor in CDF1 Mice at dose 1.20 mg/kg measured as % inhibition of tumor. In kind it is functional. As to conditions: Mus musculus.
In series [8] the test system is MC-38. Nature of the series: Activity against advanced carcinoma C38 tumor in CDF1 Mice at dose 0.30 mg/kg measured as % inhibition of tumor. As to conditions: Mus musculus. In kind it is functional.
Series [9] is filed under the species Rattus norvegicus. Nature of the series: The formation of adrenochrome from epinephrine in the presence of SOD(super oxide dismutase); + denotes ' Inhibited'. In kind it is functional. Put shortly: as §1
For series [10], the system named is MC-38. Briefly: Number of toxic deaths/number of mice in a group of non tumored mice treated in parallel with the tumor-bearing mice and observed for 100 days at a dose 1. 20 mg/Kg; value given as 4/9. In kind it is toxicity, cell-based. As to conditions: mouse, in vivo, 2400 h. The essentials:
as §2

In series [11] the test system is MC-38. Nature of the series: Number of toxic deaths/number of mice in a group of non tumored mice treated in parallel with the tumor-bearing mice and observed for 100 days at a dose 0.30 mg/kg; value given as 0/9. In kind it is functional, Mus musculus. To be noted: dose 0.3 mg/kg. The essentials:
as §2

Series [12] has as its system MC-38. Briefly: Mean survival time of treated / untreated group x100. (number of over 100-day survivors/number of total mice in the group) at a dose 0.30 mg/kg. In kind it is functional, Mus musculus. To be noted: dose 0.3 mg/kg. The essentials: as §3
The species named for series [13] is Rattus norvegicus. Briefly: Stimulation of NADPH oxidation in the presence of rat liver microsomes. In kind it is functional. The essentials:
as §1
Background: Liver microsomes are vesicles of endoplasmic reticulum, rich in cytochrome P450 enzymes.

Series [14] has as its system B16. Nature of the series: in vivo Antitumor activity against B16 melanoma cells at dose 300 ug/Kg /inj measured as mean survival time (MST). In kind it is functional, Mus musculus. The essentials: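 B16 melanoma implanted ip on day 0 as 0.2 mL of a 1:5 (weight/volume) brei, in groups of nine BDF₁ mice; drugs given ip. MST is the median survival time in days, with the range of days of death of individual animals; % ILS is percent increase in life span, with survivors on day 65 over total injected.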

The subject of a further series is P388 (Mus musculus). Nature of the series: 50% inhibition of incorporation of precursor [3H]thymidine into DNA P388 cell lines. As to conditions: P388, 2 h.
Series [15] concerns MC-38. Briefly: Mean survival time of treated / untreated group x100. (number of over 100-day survivors/number of total mice in the group) at a dose 0.15 mg/kg. In kind it is functional, Mus musculus. The essentials: as §3
In series [16] the test system is HT-29. Nature of the series: 50% inhibition of incorporationf precursor [3H]thymidine into RNA HT-29 cell lines. In kind it is functional, cell-based. As to conditions: Homo sapiens, HT-29, 2 h; in the assay text read “[14C]uridine” for “[3H]thymidine”. Put shortly:
as §4

Series [17] has as its system MC-38. Nature of the series: Number of toxic deaths/number of mice in a group of non tumored mice treated in parallel with the tumor-bearing mice and observed for 100 days at a dose 0.60 mg/kg; value given as 0/9. In kind it is functional, Mus musculus. To be noted: dose 0.6 mg/kg. The essentials:
as §2

The subject of series [18] is B16. Briefly: In vivo antitumor activity against B16 melanoma cells at a optimal dose measured as %ILS (%increase life span) at a dose 300 micro g/Kg/inj. In kind it is functional, Mus musculus. The essentials:
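BDF1 mice in groups of nine were implanted ip on day 0 with 0.2 mL of 1:5 (w/v) B16 melanoma brei; drugs were given ip. Survival is reported as median survival time in days with range, and as %ILS, with survivors counted on day 65 out of total injected.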

Series [19] concerns P388. Briefly: Antitumor activity in P388/ADR (adriamycin resistant), in male BDF1 mice measured as optimal dose at dose 0.10-0.8 mg/kg.
Series [20] deals with P388. Nature of the series: 50% inhibition of incorporation precursor [14C]uridine into RNA P388 cell lines. In kind it is functional, cell-based. To be noted: Mus musculus.
Series [21] has as its system MC-38. Nature of the series: Mean survival time of treated / untreated group x100. (number of over 100-day survivors/number of total mice in the group) at a dose 1.20 mg/kg. In kind it is functional, Mus musculus. As to conditions: dose 1.2 mg/kg. Put shortly:
as §3

The subject of series [22] is P388. Briefly: Antitumor activity in P388/S(AMD sensitive) in male BDF1 mice measured as optimal dose.

In general, T/C refers to the result in the treated group divided by that in the control group, in per cent. In general, inhibition in vivo refers to the relative decrease from the control value, in per cent. As usually defined, the IC50 is the concentration that inhibits the measured activity by half. As usually defined, the ILS is the gain in survival time of treated over control animals, in per cent. Lower therefore signals little gain in survival. As for `Cc1c2oc3c(C)c4oc(-c5ccccc5)nc4c(C(=O)N[C@@H]4C(=O)N[C@H](C(C)C)C(=O)N5CCC[C@H]5C(=O)N(C)CC(=O)N(C)[C@@H](C(C)C)C(=O)O[C@@H]4C)c3nc-2c(C(=O)N[C@@H]2C(=O)N[C@H](C(C)C)C(=O)N3CCC[C@H]3C(=O)N(C)CC(=O)N(C)[C@@H](C(C)C)C(=O)O[C@@H]2C)c(N)c1=O`, the values for the Adrenochrome formation in the series listed under Rattus norvegicus [1] and in the series filed under Rattus norvegicus [9] were 18.8 nM min-1 (mg of protein)-1 and “Inhibited”, respectively. The Toxic deaths with MC-38 [2] is 1; in the series with MC-38 [10], 4; in the series on MC-38 [11] it was 0; with MC-38 [17] it was 0. Further, the T/C in the series on MC-38 [3] turned out to be 170%; in the series on MC-38 [12] it was 137%; with MC-38 [15] it was 103%; in the series on MC-38 [21], 103%. The molecule further had an inhibition in vivo at 0.15 mg/kg with MC-38 [4] of 29%. Testing at 0.6 mg/kg with MC-38 [5] gave an inhibition in vivo of 83%. Further, the IC50 worked out at 0.58 µM with HT-29 [6], 0.78 µM in the series on P388 (Mus musculus), 0.068 µM with HT-29 [16] and 0.07 µM in the series on P388 [20]. Also, the inhibition in vivo at 1.2 mg/kg in the series on MC-38 [7] amounted to 88%. In the series with MC-38 [8], this molecule yielded an inhibition in vivo at 0.3 mg/kg of 70%. Also, in the series listed under Rattus norvegicus [13], the NADPH oxidation (nM min-1 (mg of protein)-1) came out at 65. In the series on B16 [14], this molecule came in with an MST of 59. The molecule also had an ILS in the series on B16 [18] of 103%. For the same molecule, the optimal dose in the series with P388 [19] was found to be 0.6 mg/kg; in the series on P388 [22], 0.35 mg/kg.
